Results published in ChEMBL document CHEMBL1154375, “Novel dehydroepiandrosterone derivatives with antiapoptotic, neuroprotective activity” (J Med Chem, 2009).
Calls of active or inactive are those of the source. The calls are words filed in the database; no cut-off is given here.

Experiments:
[1] = system: PC-12; assay: Neuroprotective activity in rat PC12 cells assessed as inhibition of serum deprivation-induced apoptosis at 100 nM after 24 hrs by APO Percentage apoptosis assay; format: functional, cell-based
In short: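 PC12 cells cultured 24 h in serum-free medium with BSA and 10 nM haloperidol plus 100 nM steroid. Apoptotic cells stained with APOPercentage dye, dye released and read at 550 nm (reference 620 nm); expressed relative to serum-free control; at least four experiments in triplicate.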

[2] = system: MCF7; assay: Induction of human MCF7 cells growth containing endogenous ERalpha receptor at 1 uM by MTT assay relative to estradiol; format: functional
In short: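 Breast cancer cells at 8000/well in phenol red-free MEM, 1 μg/mL insulin, 5% charcoal-stripped FBS; after 72 h, 96 h exposure; MTT formazan at 550 nm.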

[3] = system: PC-12; assay: Induction of dopamine release in rat PC12 cells at 10 nM after 10 mins by radioimmunoassay relative to control; format: functional
In short: (§1)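 PC12 cells at 10^6/well on poly(L-lysine) exposed to 10 nM steroid in serum-free medium for 5–30 min or 3–48 h; 1 mL supernatant acidified with 0.1 M HCl; dopamine measured by 125I radioimmunoassay after COMT conversion to 3-methoxytyramine and acylation. Expressed as % of untreated cells; four independent experiments.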

[4] = system: PC-12; assay: Induction of dopamine release in rat PC12 cells at 10 nM after 24 hrs mins by radioimmunoassay; format: functional, cell-based; in short: as §1
[5] = system: PC-12; assay: Induction of tyrosine hydroxylase mRNA expression in rat PC12 cells at 10 nM after 6 hrs mins by RT-PCR; format: functional, cell-based
In short: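 PC12 cells incubated 6 h with 10 nM steroid; TH mRNA measured by RT-PCR, 33 cycles, 368 bp product on 2% agarose gel, normalized to GAPDH mRNA.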

[6] = target: T1, Estrogen receptor (Homo sapiens) (UniProt P03372); assay: Agonist activity at ERalpha in human MCF7:D5L cells assessed as induction of ERE-dependent luciferase expression at 1 uM relative to estradiol; format: functional, cell-based
T1 sequence (whole entry): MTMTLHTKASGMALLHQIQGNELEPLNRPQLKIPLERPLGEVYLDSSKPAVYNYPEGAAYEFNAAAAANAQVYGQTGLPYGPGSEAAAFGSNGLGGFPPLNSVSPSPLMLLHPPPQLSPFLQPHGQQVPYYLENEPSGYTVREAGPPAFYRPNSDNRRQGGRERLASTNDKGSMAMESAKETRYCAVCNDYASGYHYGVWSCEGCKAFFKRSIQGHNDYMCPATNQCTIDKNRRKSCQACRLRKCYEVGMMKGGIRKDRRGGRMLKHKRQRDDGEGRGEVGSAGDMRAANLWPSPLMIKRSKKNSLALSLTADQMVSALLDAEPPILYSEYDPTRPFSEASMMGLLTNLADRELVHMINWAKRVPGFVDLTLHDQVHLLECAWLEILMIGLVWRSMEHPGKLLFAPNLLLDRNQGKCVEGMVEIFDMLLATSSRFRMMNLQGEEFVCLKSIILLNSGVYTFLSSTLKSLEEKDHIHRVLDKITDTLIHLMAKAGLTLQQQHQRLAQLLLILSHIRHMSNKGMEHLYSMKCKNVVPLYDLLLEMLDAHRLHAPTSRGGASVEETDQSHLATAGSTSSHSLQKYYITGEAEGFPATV

[7] = target: T1, Estrogen receptor (Homo sapiens); assay: Antagonist activity at ERalpha in human MCF7:D5L cells assessed as inhibition of ERE-dependent luciferase expression at 1 uM relative to ICI-182780; format: functional, cell-based
[8] = target: Estrogen receptor beta (Homo sapiens) (UniProt Q92731); assay: Agonist activity at ERbeta in HEK293 cells assessed as induction of ERE-dependent luciferase expression at 1 uM relative to estradiol; format: functional, cell-based
Chain of Estrogen receptor beta (Homo sapiens) (Q92731 whole entry): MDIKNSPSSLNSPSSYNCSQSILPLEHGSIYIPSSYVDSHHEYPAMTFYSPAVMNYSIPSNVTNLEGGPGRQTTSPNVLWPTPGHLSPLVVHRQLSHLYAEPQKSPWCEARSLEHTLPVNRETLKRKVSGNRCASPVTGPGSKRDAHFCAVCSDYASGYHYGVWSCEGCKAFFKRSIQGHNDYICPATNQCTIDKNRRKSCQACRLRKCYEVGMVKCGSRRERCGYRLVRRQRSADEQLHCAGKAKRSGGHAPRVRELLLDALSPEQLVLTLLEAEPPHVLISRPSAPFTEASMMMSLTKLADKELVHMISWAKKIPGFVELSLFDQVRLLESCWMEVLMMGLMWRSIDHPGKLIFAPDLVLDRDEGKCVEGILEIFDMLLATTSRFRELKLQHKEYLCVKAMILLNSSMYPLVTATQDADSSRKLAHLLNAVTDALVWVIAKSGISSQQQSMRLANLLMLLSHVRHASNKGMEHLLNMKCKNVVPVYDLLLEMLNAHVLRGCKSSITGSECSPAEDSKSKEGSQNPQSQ

[9] = target: Estrogen receptor beta (Homo sapiens) (UniProt Q92731); assay: Antagonist activity at ERbeta in HEK293 cells assessed as inhibition of ERE-dependent luciferase expression at 1 uM relative to ICI-182780; format: functional, cell-based; parameters: scale not given: the % may be the effect or the level left
[10] = target: T1, Estrogen receptor (Homo sapiens); assay: Agonist activity at estrogen receptor in human Ishikawa cells assessed as induction of ERE-dependent alkaline phosphatase level at 1 uM relative to estradiol; format: functional, cell-based
[11] = target: T1, Estrogen receptor (Homo sapiens); assay: Antagonist activity at estrogen receptor in human Ishikawa cells assessed as inhibition of ERE-dependent alkaline phosphatase levels at 1 uM relative to ICI-182780; format: functional, cell-based; parameters: scale not given: the % may be the effect or the level left
[12] = system: Ishikawa; assay: Induction of human Ishikawa cells growth containing endogenous ERalpha receptor at 1 uM by MTT assay relative to estradiol; format: functional, cell-based
In short: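 Endometrial cells at 8000/well in phenol red-free MEM, 1 μg/mL insulin, 5% charcoal-stripped FBS; compound added 24 h after plating, 96 h exposure; MTT at 550 nm.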

[13] = system: LNCaP; assay: Induction of human LNCAP cells growth containing endogenous […] receptor at 1 uM by MTT assay relative to estradiol; format: functional, cell-based
In short: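 Prostate cells at 5000/well on polylysine-coated wells in phenol red-free RPMI with 10% charcoal-stripped FBS; after 72 h, 96 h exposure; MTT at 550 nm.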

[14] = system: PC-12; assay: Cytotoxicity against rat PC12 cells at 0.1 to 10 uM after 24 to 72 hrs by MTT assay; format: cell-based; details: pc-12, 10 µM
In short: (§2)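 Seeded at 2×10^4 cells/mL in serum-containing medium (PC12: RPMI 1640, 10% horse serum, 5% FBS; HEK293 and HT22: DMEM, 10% FBS) for 24 h, then 0.1, 1 or 10 μM compound for 24, 48 or 72 h. MTT 5 mg/mL, 4 h, 37 °C; DMSO-dissolved formazan read at 570 nm; % of untreated control; three replicates, three experiments.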

[15] = system: HEK293; assay: Cytotoxicity against HEK293 cells at 0.1 to 10 uM after 24 to 72 hrs by MTT assay; format: cell-based; details: human, hek293, 10 µM; in short: as §2
[16] = Cytotoxicity against mouse HT22 cells at 0.1 to 10 uM after 24 to 72 hrs by MTT assay; format: cell-based; details: ht-22, 10 µM; in short: as §2
[17] = system: PC-12; assay: Neuroprotective activity in rat PC12 cells assessed as inhibition of serum deprivation-induced apoptosis after 24 hrs by APO Percentage apoptosis assay; format: functional, cell-based; details: PC-12, 24 h
[18] = system: PC-12; assay: Neuroprotective activity in rat PC12 cells assessed as inhibition of serum deprivation-induced apoptosis after 24 hrs by FACS flow cytometry; format: functional, cell-based
In short: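 PC12 cells (10^6/well) 24 h in serum-free medium with BSA plus 100 nM steroid; stained with 2 μg/mL annexin V-FITC (10 min, dark, HEPES/CaCl2 buffer pH 7.4) and propidium iodide, analysed by flow cytometry within 20 min, 10000 cells per treatment; at least four experiments in triplicate.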

[19] = Displacement of [3H]DHEA from DHEA-binding site in rat PC12 cell membranes by […] counting; parameters: species or system Membrane; details: pc-12
[20] = system: PC-12; assay: Neuroprotective activity against serum deprivation-induced apoptosis in rat PC12 cells assessed as increase in antiapoptotic protein Bcl2 levels at 10 nM after 12 hrs by Western blot; format: functional, cell-based
In short: (§3)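 PC12 cells cultured 12 h in serum-free medium (0.1% BSA, 10 nM haloperidol) with 10 nM steroid; total protein extracts Western blotted for Bcl-2 or Bcl-xL, band intensity by densitometry normalized to actin; % of control; three independent experiments.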

[21] = system: PC-12; assay: Neuroprotective activity against serum deprivation-induced apoptosis in rat PC12 cells assessed as increase in antiapoptotic protein Bcl-XL levels at 10 nM after 12 hrs by Western blot; format: functional, cell-based; in short: as §3

C[C@]12CC[C@@](O)(CN=[N+]=[N-])CC1=CC[C@@H]1[C@@H]2CC[C@]2(C)C(=O)CC[C@@H]12
inhibition [1]: inactive

C[C@]12CC[C@H](O)CC1=CC[C@@H]1[C@@H]2CC[C@@]2(C)[C@H]1CC[C@@]21CO1
Activity [2]: 33%
fold change (FC) [3]: 2
Activity [4]: Active
Activity [5]: Active
Activity [6]: 29%
Activity [7]: inactive
Activity [8]: inactive
Activity [9]: inactive
Activity [10]: 22%
Activity [11]: inactive
Activity [12]: inactive
Activity [13]: inactive
Activity [14]: Non-toxic
Activity [15]: Non-toxic
Activity [16]: Non-toxic
IC50 [17]: 0.19 nM
Activity [18]: Active
IC50 [19]: 0.04 nM
Activity [20]: Active
Activity [21]: Active

C[C@@]1(O)CC[C@@]2(C)C(=CC[C@@H]3[C@@H]2CC[C@]2(C)C(=O)CC[C@@H]32)C1
inhibition [1]: inactive

C[C@]1(O)CC[C@@]2(C)C(=CC[C@@H]3[C@@H]2CC[C@]2(C)C(=O)CC[C@@H]32)C1
inhibition [1]: inactive

C[C@]12CC[C@H](O)CC1=CC[C@@H]1[C@@H]2CC[C@@]2(C)[C@H]1CC[C@]21O[C@@H]1CO
Activity [2]: inactive
fold change (FC) [3]: 2
Activity [4]: Active
Activity [5]: Active
Activity [6]: inactive
Activity [7]: inactive
Activity [8]: inactive
Activity [9]: 31%
Activity [10]: inactive
Activity [11]: 24%
Activity [12]: inactive
Activity [13]: inactive
Activity [14]: Non-toxic
Activity [15]: Non-toxic
Activity [16]: Non-toxic
IC50 [17]: 6.4 nM
Activity [18]: Active
IC50 [19]: 18.6 nM
Activity [20]: Active
Activity [21]: Active

C[C@]12CC[C@H](O)CC1=CC[C@@H]1[C@@H]2CC[C@]2(C)C(=O)CC[C@@H]12 [PRASTERONE]
IC50 [17]: 0.29 nM
IC50 [19]: 1.65 nM

CO[C@H]1CC[C@H]2[C@@H]3CC=C4C[C@@H](O)CC[C@]4(C)[C@H]3CC[C@]12C
inhibition [1]: inactive

COC[C@]1(O)CC[C@@]2(C)C(=CC[C@@H]3[C@@H]2CC[C@]2(C)C(=O)CC[C@@H]32)C1
inhibition [1]: inactive

C[C@]12CC[C@H](O)CC1=CC[C@@H]1[C@@H]2CC[C@@]2(C)[C@H]1CC[C@]21O[C@H]1CO
Activity [2]: inactive
Activity [6]: inactive
Activity [7]: inactive
Activity [8]: inactive
Activity [9]: inactive
Activity [10]: inactive
Activity [11]: inactive
Activity [12]: inactive
Activity [13]: inactive
Activity [14]: Non-toxic
Activity [15]: Non-toxic
Activity [16]: Non-toxic
IC50 [17]: 99 nM
Activity [18]: Active
IC50 [19]: 0.11 nM
Activity [20]: Active
Activity [21]: Active

CCCC[C@@]1(O)CC[C@@]2(C)C(=CC[C@@H]3[C@@H]2CC[C@]2(C)C(=O)CC[C@@H]32)C1
inhibition [1]: inactive

C[C@]12CC[C@@](O)(CC#N)CC1=CC[C@@H]1[C@@H]2CC[C@]2(C)C(=O)CC[C@@H]12
inhibition [1]: inactive
